Data from paper PMC6150782 (Journal of molecular neuroscience : MN, 2018).
≈ marks a conversion by molar mass, not a printed value.

Key:
hippocampal cultures [1] = assay type: cell-based, rat; details: for cell death response at 30 min or 60 min of incubation / time points with significant cell death differences from control: 30 μM cannabidiol, 100 μM KLS-13019, day 18–19 cultures
[2] = Aqueous solubility, shaken flask method; assay type: physicochemical
In short: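 Shake-flask method at pH 1.2, 7.4 and 9.2. Dissolved concentration measured by HPLC against a standard curve.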

[3] = Metabolic stability in mouse liver microsomes; assay type: in vitro ADME
In short: (§1)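 Test compound at 1 μM incubated with human or mouse liver microsomes for up to 60 min. Samples analysed by LTQ-Orbitrap XL mass spectrometry. Single determination per time point. Testosterone at 1 μM served as the metabolically labile control. Run by a contract lab.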

[4] = Mouse plasma pharmacokinetics; assay type: in vivo, CD1 mice
hippocampal cultures [5] = test: Effect of CB2 antagonist AM 630 on neuroprotection from ethanol, CFDA assay; assay type: cell-based, rat; details: AM 630 0.1 to 100 nM; 30 mM ethanol; 10 μM CBD or 100 nM KLS-13019
[6] = Metabolic stability in human liver microsomes; assay type: in vitro ADME
In short: as §1

hERG channel = hERG channel (Homo sapiens, UniProt Q12809); test: hERG channel binding assay; details: 10 μM; [3H]-dofetilide; HEK-293
In short: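 Binding to human recombinant hERG expressed in HEK-293 cells, using 3 nM [3H]-dofetilide. Test compound at 10 μM, 60 min at room temperature. Non-specific binding defined with 25 μM terfenadine. Reported as % inhibition of control specific binding. Run by a contract lab.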

[7] = test system: dissociated rat hippocampal cultures; assay type: cell-based
In short: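 Papain-dissociated E18 rat hippocampal cells at 10,000/well in serum-free Neurobasal/B27/GlutaMAX, used at days 12–14 after a medium change. Test compound (DMSO stock diluted in DPBS, ≤0.1% DMSO; 5 concentrations, n=5, two plates) added 5 min before 30 mM ethanol plus 300 μM ammonium acetate, then 5 h at 37 °C. CFDA 15 min at 37 °C, 30 min efflux wash, Triton lysis, Ex490/Em517. EC50 from 4-parameter logistic fit.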

[8] = test system: dissociated rat hippocampal cultures; assay type: cell-based; remark: listed apart in the source
In short: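 E18 rat hippocampal cultures at days 12–14 received test compound (5 concentrations, n=5, two plates) 5 min before 30 mM ethanol plus 300 μM ammonium acetate, then 5 h at 37 °C. Medium removed and 50 μM propidium iodide applied for 15 min in the dark at room temperature. Read at Ex536/Em590 minus cell-free blank wells. IC50 from 4-parameter logistic fit.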

Log P = assay type: physicochemical
TRPV1 = TRPV1 (Homo sapiens, UniProt Q8NER1); test: TRPV1 receptor binding screen; details: 10 μM; data not shown
[9] = Plasma protein binding, equilibrium dialysis, mouse plasma; assay type: in vitro ADME; details: 1 μM, 5 hours at 37 °C
CB2 = CB2 (Homo sapiens, UniProt P34972); test: CB2 binding; details: 10 μM; 0.8 nM radioligand; human recombinant CHO cells
PPARγ = target: T1, PPARγ (Homo sapiens, UniProt P37231); test: PPARγ agonist binding; details: 10 μM; data not shown
T1 sequence (P37231 1-505): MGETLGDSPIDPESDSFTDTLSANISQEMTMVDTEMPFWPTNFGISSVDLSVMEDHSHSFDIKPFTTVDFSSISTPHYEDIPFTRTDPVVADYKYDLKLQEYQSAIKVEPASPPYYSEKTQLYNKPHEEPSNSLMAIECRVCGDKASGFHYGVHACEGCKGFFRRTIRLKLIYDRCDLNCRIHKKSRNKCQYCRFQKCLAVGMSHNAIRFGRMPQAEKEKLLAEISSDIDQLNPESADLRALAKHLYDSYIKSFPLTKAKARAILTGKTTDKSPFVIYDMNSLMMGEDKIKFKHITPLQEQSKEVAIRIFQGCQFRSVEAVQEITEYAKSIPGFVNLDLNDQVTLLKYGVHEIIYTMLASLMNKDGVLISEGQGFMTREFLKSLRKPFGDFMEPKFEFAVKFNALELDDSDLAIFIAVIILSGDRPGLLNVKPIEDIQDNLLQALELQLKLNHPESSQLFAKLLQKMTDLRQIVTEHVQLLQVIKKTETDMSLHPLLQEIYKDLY

5HT1a = target: T2, 5HT1a (Homo sapiens, UniProt P08908); test: 5HT1a agonist binding; details: 10 μM; data not shown
T2 sequence (P08908 1-422): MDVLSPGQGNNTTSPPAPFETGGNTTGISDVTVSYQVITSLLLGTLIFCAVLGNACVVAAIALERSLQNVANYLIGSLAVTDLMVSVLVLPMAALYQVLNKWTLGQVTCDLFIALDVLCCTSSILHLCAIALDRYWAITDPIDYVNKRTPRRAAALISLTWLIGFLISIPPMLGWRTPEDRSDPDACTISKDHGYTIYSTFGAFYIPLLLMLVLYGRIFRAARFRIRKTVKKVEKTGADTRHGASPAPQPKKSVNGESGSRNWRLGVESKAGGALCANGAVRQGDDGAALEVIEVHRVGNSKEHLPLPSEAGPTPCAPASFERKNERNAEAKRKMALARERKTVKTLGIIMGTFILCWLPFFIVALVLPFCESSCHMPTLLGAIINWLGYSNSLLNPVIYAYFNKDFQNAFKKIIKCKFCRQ

hippocampal cultures [10] = assay type: cell-based, rat
[11] = Plasma protein binding, equilibrium dialysis, human plasma; assay type: in vitro ADME; details: 1 μM, 5 hours at 37 °C
[12] = Anticonvulsant activity in animal models; details: in vivo
[13] = male, CD1, mouse, plasma, po, 10 mg/kg
[14] = combined ethanol + ammonium acetate
[15] = compound alone in Captisol, 5 hours, day 14 cultures
[16] = CD1 mice, plasma, 10 mg/kg p.o.

TRPV1, sequence (Q8NER1 whole entry, species assumed): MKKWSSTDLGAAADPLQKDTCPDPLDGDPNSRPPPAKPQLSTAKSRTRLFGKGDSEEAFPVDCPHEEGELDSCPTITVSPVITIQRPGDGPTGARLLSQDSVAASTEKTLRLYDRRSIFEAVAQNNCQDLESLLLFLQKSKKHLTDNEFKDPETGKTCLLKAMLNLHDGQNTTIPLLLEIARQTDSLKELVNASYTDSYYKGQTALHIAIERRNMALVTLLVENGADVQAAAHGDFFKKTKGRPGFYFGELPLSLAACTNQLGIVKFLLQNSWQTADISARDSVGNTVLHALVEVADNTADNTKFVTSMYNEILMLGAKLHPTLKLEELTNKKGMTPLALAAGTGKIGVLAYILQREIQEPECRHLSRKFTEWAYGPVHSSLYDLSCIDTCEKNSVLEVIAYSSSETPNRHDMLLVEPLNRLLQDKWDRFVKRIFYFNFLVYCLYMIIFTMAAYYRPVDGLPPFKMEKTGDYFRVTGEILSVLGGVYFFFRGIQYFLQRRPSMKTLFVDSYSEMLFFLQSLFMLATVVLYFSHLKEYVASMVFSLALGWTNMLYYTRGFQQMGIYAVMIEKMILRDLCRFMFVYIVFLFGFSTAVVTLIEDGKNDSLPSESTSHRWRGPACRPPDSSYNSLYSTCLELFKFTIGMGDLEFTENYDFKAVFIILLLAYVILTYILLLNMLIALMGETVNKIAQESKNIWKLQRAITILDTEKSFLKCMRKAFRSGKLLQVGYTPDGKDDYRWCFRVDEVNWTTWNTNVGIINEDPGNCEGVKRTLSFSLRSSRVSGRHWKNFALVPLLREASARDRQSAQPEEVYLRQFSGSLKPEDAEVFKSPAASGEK
hERG channel, sequence (Q12809 whole entry): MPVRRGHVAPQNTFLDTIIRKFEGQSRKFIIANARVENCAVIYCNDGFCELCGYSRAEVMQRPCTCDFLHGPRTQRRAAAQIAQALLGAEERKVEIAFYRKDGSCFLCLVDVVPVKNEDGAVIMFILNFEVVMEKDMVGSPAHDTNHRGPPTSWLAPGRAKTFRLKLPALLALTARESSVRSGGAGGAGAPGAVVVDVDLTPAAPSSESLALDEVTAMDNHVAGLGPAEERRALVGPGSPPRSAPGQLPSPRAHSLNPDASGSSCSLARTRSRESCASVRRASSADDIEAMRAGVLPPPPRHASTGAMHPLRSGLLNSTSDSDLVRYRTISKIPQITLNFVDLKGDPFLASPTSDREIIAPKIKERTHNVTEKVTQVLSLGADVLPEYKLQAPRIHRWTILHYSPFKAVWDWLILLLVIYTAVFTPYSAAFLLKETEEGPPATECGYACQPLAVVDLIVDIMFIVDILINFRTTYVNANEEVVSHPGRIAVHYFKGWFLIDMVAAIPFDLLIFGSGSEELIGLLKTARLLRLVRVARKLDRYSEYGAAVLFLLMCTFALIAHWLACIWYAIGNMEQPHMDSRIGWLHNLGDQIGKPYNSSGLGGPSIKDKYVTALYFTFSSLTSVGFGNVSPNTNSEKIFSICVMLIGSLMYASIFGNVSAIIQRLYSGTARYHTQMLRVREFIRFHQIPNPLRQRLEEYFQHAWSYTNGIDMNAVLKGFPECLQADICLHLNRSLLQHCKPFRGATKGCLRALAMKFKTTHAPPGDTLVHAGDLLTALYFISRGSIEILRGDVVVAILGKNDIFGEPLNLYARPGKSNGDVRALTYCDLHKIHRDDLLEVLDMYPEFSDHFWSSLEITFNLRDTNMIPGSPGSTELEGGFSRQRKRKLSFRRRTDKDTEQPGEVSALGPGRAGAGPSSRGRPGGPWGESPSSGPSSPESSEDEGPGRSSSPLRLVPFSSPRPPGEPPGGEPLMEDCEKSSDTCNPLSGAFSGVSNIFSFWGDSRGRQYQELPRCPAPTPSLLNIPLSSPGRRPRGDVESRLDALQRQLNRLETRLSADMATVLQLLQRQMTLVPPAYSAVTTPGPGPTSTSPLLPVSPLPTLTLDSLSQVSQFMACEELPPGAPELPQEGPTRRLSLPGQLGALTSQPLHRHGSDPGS
CB2, sequence (P34972 whole entry): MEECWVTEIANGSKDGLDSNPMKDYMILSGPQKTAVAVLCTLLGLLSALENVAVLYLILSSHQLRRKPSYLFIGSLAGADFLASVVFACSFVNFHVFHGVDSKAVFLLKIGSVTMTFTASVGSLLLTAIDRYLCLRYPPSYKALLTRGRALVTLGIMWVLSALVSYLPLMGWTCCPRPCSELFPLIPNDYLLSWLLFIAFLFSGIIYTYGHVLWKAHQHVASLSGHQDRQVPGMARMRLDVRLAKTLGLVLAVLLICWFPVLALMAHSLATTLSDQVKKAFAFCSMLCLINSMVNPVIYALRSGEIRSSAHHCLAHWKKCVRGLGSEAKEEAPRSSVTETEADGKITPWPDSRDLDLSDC

O=C1CSC(c2ccccc2Cl)c2cc(Cl)ccc2N1 (stereo not shown) [CGP-37157, 7-Chloro-5-(2-chlorophenyl)-1,5-dihydro-4,1-benzothiazepin-2(3H)-one, reference compound]
concentration with significant increase in propidium iodide fluorescence (hippocampal cultures [1]; 5 hours, day 14 cultures): 100 µM

C=C(C)[C@@H]1CCC(C)=C[C@H]1c1c(O)cc(CCCCC)cc1O [Cannabidiol, reference compound]
solubility ([2]; aqueous medium): 17 µM (≈ 5.35 µg/mL)
half-life at 1 μM ([3]; mouse, liver microsomes): < 5 min
CL IV 2 mg/kg ([4]; CD1 mice, IV 2 mg/kg): 120 mL/min/kg
T 1/2 p.o. ([4]; CD1 mice, plasma, 10 mg/kg p.o., 10 mg/kg): 207 min
Vd ([4]; male, CD1, mouse, plasma, iv, 2 mg/kg): 7.5 L/kg
bioavailability ([4]; male, CD1, mouse, plasma, oral, 10 mg/kg): 8%
AUC [4, 13]: 268 ng·h/mL
Cmax [4, 13]: 51 ng/mL
effect of CB2 antagonist AM 630 on compound-mediated neuroprotection (hippocampal cultures [5]): significantly attenuated
cell death response at 30 min or 60 min of incubation (hippocampal cultures [1]): no significant changes from controls
time points with significant cell death differences from control (hippocampal cultures [1]): ≥ 3 h
half-life at 1 μM ([6]; human, liver microsomes): 3.75 min
hERG Potassium channel % Inhibition of specific binding (hERG channel): 73%
efficacy of neuroprotection back to control levels (CFDA) [7, 14]: full efficacy
concentration required for full efficacy against oxidative stress toxicity ([7]; hippocampal cultures): 10 µM
efficacy of neuroprotection back to control levels (PI) [8, 14]: full efficacy

C=C(C)[C@@H]1CCC(C)=C[C@H]1c1c(O)cc(CC2CN(C(C)=O)C2)cc1O [KLS-13019]
Log P (Log P): 3.42
receptor binding TRPV1 (agonist) (TRPV1): no detectable interactions
receptor binding TRPV1 (antagonist) (TRPV1): no detectable interactions
Plasma protein binding Mouse % bound [9]: 99.2%
displacement of 3H-WIN-55212-2 radioactivity at CB2 (CB2): 55%
receptor binding PPARγ (agonist) (PPARγ): no detectable interactions
Aqueous solubility [2]: 87 µM
fold increase in aqueous solubility in comparison to CBD [2]: > five
receptor binding to 5HT-1a agonist site (5HT1a): no detectable interactions
Microsomal stability Mouse T 1/2 ([3]; mouse liver microsomes, 1 μM): 5.67 min
TC50, neuronal viability assay (hippocampal cultures [10]; [15]): 81000 nM
maximal toxicity, % of control values (hippocampal cultures [10]; day 14 cultures, 5 hours): 73 ± 3 % of control
maximal achieved toxicity, % of control, neuronal viability assay (hippocampal cultures [10]; day 19 cultures, time course at 30 μM cannabidiol, 100 μM KLS-13019): 62 ± 3 % of control
fold increase in TC50 relative to CBD (hippocampal cultures [10]; viability and cell death assays): 5 fold
Plasma protein binding Human % bound [11]: 99.2%
CL IV 2 mg/kg ([4]; CD1 mice, IV 2 mg/kg): 76.7 mL/min/kg
Vss IV 2 mg/kg ([4]; CD1 mice, IV 2 mg/kg): 3.2 L/kg
AUC p.o. [4, 16]: 617 ng·h/mL
Cmax at 10 mg/kg p.o. [4, 16]: 1080 ng/mL
Tmax p.o. [4, 16]: 15 min
F% (oral bioavailability) ([4]; CD1 mice, oral 10 mg/kg, IV 2 mg/kg): 67%
fold increase in F% in comparison to CBD ([4]; mice): > 8 fold
fold increase in AUC compared to CBD ([4]; mice, 10 mg/kg p.o.): 2.3 fold
clearance (CL), i.v. arm ([4]; mice, i.v. 2 mg/kg): 4.6 mL/min/kg
increase in T 1/2 in comparison to CBD ([4]; mice, p.o.): more than 50%
effect of CB2 antagonist AM 630 on compound-mediated neuroprotection (hippocampal cultures [5]): had no effect
cell death response at 30 min or 60 min of incubation (hippocampal cultures [1]): no significant changes from controls
time points with significant cell death differences from control (hippocampal cultures [1]): ≥ 3 h
TC50, cell death assay (hippocampal cultures [1]; [15]): ~100000 nM
Microsomal stability Human T 1/2 ([6]; human liver microsomes, 1 μM): 5.69 min
hERG Potassium channel % Inhibition of specific binding (hERG channel): 12%
efficacy of neuroprotection back to control levels (CFDA) [7, 14]: full efficacy
fold increase in neuroprotective potency vs CBD (relative EC50s, CFDA) [7, 14]: 31 fold
EC50 ([7]; read-out: EC50 for CFDA (neuroprotection), 30 mM Ethanol + 300 μM Ammonium Acetate, 5 hours, days 12–14): 127 ± 27 nM
efficacy of neuroprotection back to control levels (PI) [8, 14]: full efficacy
fold increase in neuroprotective potency vs CBD (relative IC50s, PI) [8, 14]: 15 fold
IC50 ([8]; read-out: IC50 for PI (neuroprotection), 30 mM Ethanol + 300 μM Ammonium Acetate, 5 hours, days 12–14): 203 nM
anticonvulsant activity in animal models [12]: lack of anticonvulsant activity
